The values that follow come from ChEMBL document CHEMBL1149503, “Growth inhibition of human cancer cells in vitro by T-type calcium channel blockers” (Bioorg Med Chem Lett, 2006).

One assay concerns A549. Description: Inhibition of human A549 cell growth by SRB assay. Format: functional. The method, boiled down: (§1)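 Cells grown in RPMI 1640 with 10% heat-inactivated FBS, 37 °C, 5% CO2. Seeded, exposed to various sample concentrations in triplicate for 72 h, then formalin-fixed 30 min at room temperature. Stained with 0.4% SRB 30 min, washed with 1% acetic acid, bound dye dissolved in 10 mM unbuffered Tris base, OD read at 520 nm. GI50 from dose–response curves, three independent experiments.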

The target in assay [1] is Voltage-dependent N-type calcium channel subunit alpha-1B (Homo sapiens) (UniProt Q00975). Briefly: Inhibition of N type calcium channel subunit Alpha-1B at 10 uM in HEK293 cells. Format: cell-based.
Chain of Voltage-dependent N-type calcium channel subunit alpha-1B (Homo sapiens) (Q00975 whole entry, looked up): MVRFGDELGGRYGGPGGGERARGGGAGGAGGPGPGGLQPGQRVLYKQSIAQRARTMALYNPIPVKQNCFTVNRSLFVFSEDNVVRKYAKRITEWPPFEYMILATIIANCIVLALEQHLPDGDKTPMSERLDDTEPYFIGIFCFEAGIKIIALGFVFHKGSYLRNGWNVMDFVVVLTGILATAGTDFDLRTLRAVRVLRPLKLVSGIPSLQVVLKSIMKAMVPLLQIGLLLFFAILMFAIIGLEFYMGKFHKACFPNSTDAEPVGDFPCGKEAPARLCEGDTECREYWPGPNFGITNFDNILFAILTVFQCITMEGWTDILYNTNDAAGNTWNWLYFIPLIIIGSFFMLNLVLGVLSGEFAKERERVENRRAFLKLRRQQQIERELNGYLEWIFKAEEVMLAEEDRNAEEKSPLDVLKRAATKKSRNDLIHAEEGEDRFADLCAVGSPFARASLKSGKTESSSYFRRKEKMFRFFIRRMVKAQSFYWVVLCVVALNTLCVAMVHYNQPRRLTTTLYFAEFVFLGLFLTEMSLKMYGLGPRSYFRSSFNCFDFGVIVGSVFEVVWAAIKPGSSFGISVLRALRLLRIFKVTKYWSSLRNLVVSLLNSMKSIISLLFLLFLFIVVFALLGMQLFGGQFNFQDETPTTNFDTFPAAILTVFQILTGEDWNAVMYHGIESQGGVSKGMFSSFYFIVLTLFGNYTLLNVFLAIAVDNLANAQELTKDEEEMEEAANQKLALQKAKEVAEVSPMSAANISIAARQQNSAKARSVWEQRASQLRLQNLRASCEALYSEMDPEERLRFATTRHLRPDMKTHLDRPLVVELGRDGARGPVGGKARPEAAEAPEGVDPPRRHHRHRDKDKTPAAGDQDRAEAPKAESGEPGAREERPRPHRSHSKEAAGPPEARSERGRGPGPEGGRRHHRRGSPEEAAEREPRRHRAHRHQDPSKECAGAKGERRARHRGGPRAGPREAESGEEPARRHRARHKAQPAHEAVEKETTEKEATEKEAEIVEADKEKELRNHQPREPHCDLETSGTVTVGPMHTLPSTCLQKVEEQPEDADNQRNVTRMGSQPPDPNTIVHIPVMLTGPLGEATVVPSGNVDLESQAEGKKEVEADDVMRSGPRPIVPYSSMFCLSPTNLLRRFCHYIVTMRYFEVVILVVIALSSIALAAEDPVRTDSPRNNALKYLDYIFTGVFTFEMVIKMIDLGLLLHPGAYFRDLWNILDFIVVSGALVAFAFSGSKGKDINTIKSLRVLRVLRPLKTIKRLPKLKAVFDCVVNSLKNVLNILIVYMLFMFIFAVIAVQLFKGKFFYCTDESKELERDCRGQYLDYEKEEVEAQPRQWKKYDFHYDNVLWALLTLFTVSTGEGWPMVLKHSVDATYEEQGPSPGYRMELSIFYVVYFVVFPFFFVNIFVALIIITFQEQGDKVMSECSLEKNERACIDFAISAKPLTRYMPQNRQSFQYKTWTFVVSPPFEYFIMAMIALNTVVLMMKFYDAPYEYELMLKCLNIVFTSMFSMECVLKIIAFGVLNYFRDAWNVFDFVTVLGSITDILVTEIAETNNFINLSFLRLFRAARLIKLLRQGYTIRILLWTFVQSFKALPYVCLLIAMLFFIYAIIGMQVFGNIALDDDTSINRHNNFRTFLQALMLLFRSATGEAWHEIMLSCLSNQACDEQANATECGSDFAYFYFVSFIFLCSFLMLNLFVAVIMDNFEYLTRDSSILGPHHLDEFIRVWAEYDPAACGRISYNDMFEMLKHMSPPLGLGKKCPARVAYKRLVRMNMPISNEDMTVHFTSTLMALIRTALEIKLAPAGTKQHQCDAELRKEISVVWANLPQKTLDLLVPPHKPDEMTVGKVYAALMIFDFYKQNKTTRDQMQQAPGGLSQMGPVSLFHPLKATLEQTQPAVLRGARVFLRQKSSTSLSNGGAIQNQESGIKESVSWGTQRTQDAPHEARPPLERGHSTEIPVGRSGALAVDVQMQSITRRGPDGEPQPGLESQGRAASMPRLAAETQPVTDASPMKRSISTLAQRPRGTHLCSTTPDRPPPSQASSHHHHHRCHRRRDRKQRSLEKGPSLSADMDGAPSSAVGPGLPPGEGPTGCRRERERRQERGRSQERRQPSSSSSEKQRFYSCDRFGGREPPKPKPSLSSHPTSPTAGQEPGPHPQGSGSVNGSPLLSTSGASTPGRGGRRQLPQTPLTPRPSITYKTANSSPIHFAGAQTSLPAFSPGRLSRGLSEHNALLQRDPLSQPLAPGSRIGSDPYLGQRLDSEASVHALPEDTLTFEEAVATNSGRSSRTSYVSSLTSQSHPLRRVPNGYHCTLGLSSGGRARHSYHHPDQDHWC
The next assay has as its system HEK293. Description: Cytotoxicity against HEK293 cells at 100 uM. Format: functional, cell-based. As to conditions: Homo sapiens.
The next assay deals with SK-MEL-2. Briefly: Inhibition of human SK-MEL-2 cell growth by SRB assay. Format: functional, cell-based. The method, boiled down:
as §1

Another assay relates to HCT-15. Description: Inhibition of human HCT15 cell growth by SRB assay. Format: functional. The method, boiled down:
as §1

For a further assay, the system named is SK-OV-3. Briefly: Inhibition of human SKOV3 cell growth by SRB assay. In kind it is functional. The method, boiled down:
as §1

The target in assay [2] is Voltage-dependent T-type calcium channel subunit alpha-1G (Homo sapiens) (UniProt O43497). Briefly: Inhibition of T type calcium channel subunit alpha-1G at 10 uM in HEK293 cells. In kind it is cell-based. The method, boiled down:
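Whole-cell patch clamp on α1G T-type channel expressed in HEK293 cells, test compound at 10 µM. Currents evoked every 15 s by 50 ms depolarizing step from 100 to 30 mV (signs as printed). % inhibition = 100[(C−D)/C], C and D being peak current before and with drug. Three independent experiments.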

The next assay has as its system KB. Description: Inhibition of human KB cell growth by SRB assay. In kind it is functional. In a few lines:
as §1

The subject of assay [3] is T-type calcium channel Cav3.1 (α1G). Description: Inhibition of T-type calcium channel Cav3.1. As to conditions: Homo sapiens.

The source made the active and inactive calls. No cut-off for these calls is given here. Some results are limits rather than exact numbers.

Chain of Voltage-dependent T-type calcium channel subunit alpha-1G (Homo sapiens) (O43497 whole entry): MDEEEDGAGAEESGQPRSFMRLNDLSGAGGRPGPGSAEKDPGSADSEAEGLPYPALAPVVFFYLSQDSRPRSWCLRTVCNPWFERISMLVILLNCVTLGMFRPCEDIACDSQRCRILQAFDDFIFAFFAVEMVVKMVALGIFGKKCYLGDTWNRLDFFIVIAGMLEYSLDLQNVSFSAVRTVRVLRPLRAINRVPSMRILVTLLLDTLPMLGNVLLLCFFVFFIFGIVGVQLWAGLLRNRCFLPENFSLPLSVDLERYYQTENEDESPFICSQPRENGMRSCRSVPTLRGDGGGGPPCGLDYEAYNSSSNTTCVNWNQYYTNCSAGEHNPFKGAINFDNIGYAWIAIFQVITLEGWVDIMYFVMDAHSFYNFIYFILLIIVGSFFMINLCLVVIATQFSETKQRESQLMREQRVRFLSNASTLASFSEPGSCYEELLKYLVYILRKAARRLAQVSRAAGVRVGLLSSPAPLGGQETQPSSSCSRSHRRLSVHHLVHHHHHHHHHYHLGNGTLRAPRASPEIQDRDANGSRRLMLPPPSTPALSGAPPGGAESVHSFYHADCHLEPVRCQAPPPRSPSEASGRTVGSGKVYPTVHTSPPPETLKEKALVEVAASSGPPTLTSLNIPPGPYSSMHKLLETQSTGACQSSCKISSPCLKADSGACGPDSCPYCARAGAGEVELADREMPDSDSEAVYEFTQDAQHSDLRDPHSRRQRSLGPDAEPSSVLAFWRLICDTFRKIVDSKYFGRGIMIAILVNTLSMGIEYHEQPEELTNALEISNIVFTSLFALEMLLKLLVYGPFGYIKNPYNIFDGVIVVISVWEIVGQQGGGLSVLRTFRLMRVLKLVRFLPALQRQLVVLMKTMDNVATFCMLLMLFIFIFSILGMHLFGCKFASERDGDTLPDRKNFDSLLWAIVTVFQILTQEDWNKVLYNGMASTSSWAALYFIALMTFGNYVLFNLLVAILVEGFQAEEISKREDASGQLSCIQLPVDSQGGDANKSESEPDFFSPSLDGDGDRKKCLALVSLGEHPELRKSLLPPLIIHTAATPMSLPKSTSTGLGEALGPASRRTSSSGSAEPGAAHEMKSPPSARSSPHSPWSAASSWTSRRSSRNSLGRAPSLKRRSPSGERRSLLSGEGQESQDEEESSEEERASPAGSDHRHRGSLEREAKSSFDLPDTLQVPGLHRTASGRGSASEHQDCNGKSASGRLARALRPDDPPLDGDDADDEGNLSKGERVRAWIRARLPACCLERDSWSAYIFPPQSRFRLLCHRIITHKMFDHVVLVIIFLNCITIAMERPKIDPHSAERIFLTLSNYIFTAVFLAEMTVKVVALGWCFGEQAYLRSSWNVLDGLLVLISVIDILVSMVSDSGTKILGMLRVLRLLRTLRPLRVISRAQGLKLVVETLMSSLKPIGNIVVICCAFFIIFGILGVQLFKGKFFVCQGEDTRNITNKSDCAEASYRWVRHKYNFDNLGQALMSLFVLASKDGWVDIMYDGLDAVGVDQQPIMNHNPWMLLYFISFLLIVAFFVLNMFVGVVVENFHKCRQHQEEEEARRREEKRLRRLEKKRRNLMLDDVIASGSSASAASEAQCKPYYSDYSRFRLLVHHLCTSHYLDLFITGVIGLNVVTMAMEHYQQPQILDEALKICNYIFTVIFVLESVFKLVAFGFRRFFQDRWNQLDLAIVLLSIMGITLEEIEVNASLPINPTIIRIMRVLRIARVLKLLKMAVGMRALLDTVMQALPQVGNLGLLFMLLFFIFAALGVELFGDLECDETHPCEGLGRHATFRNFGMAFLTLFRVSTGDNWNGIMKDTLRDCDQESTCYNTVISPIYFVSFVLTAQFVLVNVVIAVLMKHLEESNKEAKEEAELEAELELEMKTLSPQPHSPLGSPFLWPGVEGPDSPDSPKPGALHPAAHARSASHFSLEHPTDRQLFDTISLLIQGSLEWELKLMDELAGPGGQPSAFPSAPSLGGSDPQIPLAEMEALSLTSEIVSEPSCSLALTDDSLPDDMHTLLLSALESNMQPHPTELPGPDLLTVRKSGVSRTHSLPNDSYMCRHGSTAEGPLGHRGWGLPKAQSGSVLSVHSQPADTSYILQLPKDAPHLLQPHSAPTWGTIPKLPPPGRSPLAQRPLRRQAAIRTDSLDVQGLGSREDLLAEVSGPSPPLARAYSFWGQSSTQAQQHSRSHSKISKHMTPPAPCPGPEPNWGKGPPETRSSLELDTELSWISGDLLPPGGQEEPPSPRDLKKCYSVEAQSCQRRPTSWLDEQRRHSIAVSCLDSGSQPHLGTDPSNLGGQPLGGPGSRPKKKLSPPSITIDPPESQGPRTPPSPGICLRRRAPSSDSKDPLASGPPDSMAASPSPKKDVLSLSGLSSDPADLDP

For the compound `CCN1C(N2CCCCC2)=Nc2ccccc2C1CC(=O)NCc1ccccc1` (centres undefined), the GI50 amounted to 95.1 µM in the assay on A549; 42.5 µM in the assay on SK-MEL-2; 74.2 µM in the assay with HCT-15; 77.8 µM in the assay with SK-OV-3; 108 µM with KB. For the same compound, the inhibition stood at 9.3% in [1] and 59.3% in [2]. The Activity entry in the assay on HEK293 is “Not toxic”.
In the case of `Nc1ccc(CNC(=O)CC2c3ccccc3N=C(N3CCCCC3)N2c2ccccc2)cc1` (centres undefined), the 50% growth inhibitory concentration (GI50) is 36.6 µM in the assay on A549; 30.7 µM with SK-MEL-2; 33.9 µM in the assay on HCT-15; 39.3 µM in the assay on SK-OV-3; 37.1 µM in the assay with KB. Besides, in assay [1], the inhibition was 8.9%. The Activity result in the assay with HEK293 was “Not toxic”.
For the compound `CCN1C(N(C)C)=Nc2ccccc2C1CC(=O)NCc1ccc(NS(=O)(=O)c2ccc(F)cc2)cc1` (centres undefined), the GI50 with A549 came out at 66.1 µM; in the assay on SK-MEL-2, 31.4 µM; in the assay with HCT-15 it was 38.6 µM; in the assay on SK-OV-3, 46.5 µM; in the assay on KB it was 41.6 µM. Also, the outcome in assay [1] was inactive. Besides, in the assay on HEK293, the Activity entry is “Not toxic”. Also, in assay [2], the inhibition came out at 62.7%.
On to `CCN1C(N2CCCCC2)=Nc2ccccc2C1CC(=O)NCc1ccc(NS(=O)(=O)c2ccc(C)cc2)cc1` (centres undefined), for which the concentration for 50% growth inhibition (GI50) in the assay with A549 worked out at 23 µM; with SK-MEL-2, 3.52 µM; in the assay with HCT-15, 25.7 µM; in the assay with SK-OV-3 it was 22.8 µM; in the assay with KB it was 22.3 µM. Besides, in assay [1], the outcome was inactive. Also, the IC50 in [3] was determined as 0.96 µM. Besides, the Activity result with HEK293 was “Not toxic”. Moreover, the inhibition in assay [2] was determined as 91.3%.
As for `COC(=O)CC1c2ccccc2N=C(NCCCCCN)N1c1ccc(-c2ccccc2)cc1` (centres undefined), the GI50 in the assay with A549 is 3.39 µM; in the assay with SK-MEL-2, 3.32 µM; in the assay on HCT-15 it was 3.64 µM; in the assay on SK-OV-3, 3.24 µM; in the assay on KB, 3.77 µM. The outcome in [1] was inactive. Further, in assay [3], the IC50 worked out at 0.56 µM. For the same compound, in the assay on HEK293, the Activity entry is “Not toxic”.
As to `CCN1C(N(C)C)=Nc2ccccc2C1CC(=O)NCc1ccccc1` (centres undefined), the GI50 with A549 is greater than 200 µM; in the assay with SK-MEL-2 it was 50.2 µM; in the assay with HCT-15, greater than 200 µM; in the assay on SK-OV-3, greater than 200 µM; in the assay with KB it was greater than 200 µM. In addition, the inhibition in assay [1] was determined as 27.6%; in assay [2], 34.4%. Also, the Activity entry with HEK293 is “Not toxic”.
For the compound `Cc1ccc(S(=O)(=O)Nc2ccc(CNC(=O)CC3c4ccccc4N=C(N4CCCCC4)N3c3ccccc3)cc2)cc1` (centres undefined), the GI50 in the assay with A549 was found to be 3.06 µM; with SK-MEL-2, 2.7 µM; with HCT-15, 2.8 µM; in the assay with SK-OV-3, 2.93 µM; with KB, 3.11 µM. Further, the inhibition in [1] was 14.1%. For the same compound, the IC50 in assay [3] worked out at 0.17 µM. The Activity entry in the assay with HEK293 is “Not toxic”.
Consider `CCN1C(N(C)C)=Nc2ccccc2C1CC(=O)NCc1ccc(NS(=O)(=O)c2ccc(C)cc2)cc1` (centres undefined), for which the GI50 was 39.2 µM with A549; 24.2 µM with SK-MEL-2; 33.9 µM with HCT-15; 33.4 µM in the assay with SK-OV-3; 33.8 µM in the assay on KB. Also, the inhibition came to 8.9% in [1] and 81.3% in assay [2]. Further, in the assay on HEK293, the Activity entry is “Not toxic”.
